Broadly, the Kd is a measure of binding affinity in units of concentration. What is called Ki is a dissociation constant, usually derived from enzyme kinetics or from competition with a known ligand. Higher therefore signals a looser hold on the target. The koff is a measure of how fast the partners let go of each other.

No end group written: not given here. *: point of attachment. Biotin = O=C1N[C@H]2[C@H](CS[C@H]2CCCCC(=O)*)N1; PEG4 = NCCOCCOCCOCCOCCC(=O)O A value given as a limit tells only on which side of the number the result lay.

Test [1] addresses 18-residue fluoresceinated Bim BH3 peptide (human). Kind of test: fluorescence polarisation.
In test [2] the target is T1, Bcl-w (Homo sapiens, UniProt Q92843).
T1 sequence (Q92843 1-193): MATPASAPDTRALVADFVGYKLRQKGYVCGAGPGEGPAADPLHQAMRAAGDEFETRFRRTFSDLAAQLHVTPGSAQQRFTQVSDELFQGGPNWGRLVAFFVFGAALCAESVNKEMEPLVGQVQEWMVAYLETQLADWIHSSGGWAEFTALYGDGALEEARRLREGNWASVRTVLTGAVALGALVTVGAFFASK
The test can be described thus: Fluorescence polarization competition with fluoresceinated Bim BH3. In kind it is binding.

The target in test [3] is T2, Bfl-1 (Homo sapiens, UniProt Q16548).
T2 sequence (Q16548 1-151 limits assumed): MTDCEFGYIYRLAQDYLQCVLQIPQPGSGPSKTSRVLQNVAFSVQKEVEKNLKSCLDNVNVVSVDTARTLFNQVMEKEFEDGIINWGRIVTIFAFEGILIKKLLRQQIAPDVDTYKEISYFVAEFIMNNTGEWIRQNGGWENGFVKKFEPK
Kind of test: Bio-layer interferometry. In kind it is binding. The essentials:
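Biotinylated 23-residue test peptide (free N-terminus, amidated C-terminus), at 0.1 mg/ml, loaded on streptavidin biosensors to ~0.42 response units. Protein at 2–3 concentrations (30–250 nM) associated for 10 min, then dissociated for 60 min in 20 mM phosphate, 50 mM NaCl, 0.1% BSA, pH 7.5. Off-rate upper bound taken from signal fluctuation over 1000 s. Association phase fit for kon and Rmax.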
For orientation: BLI is a label-free optical method that tracks binding on a fibre tip over time.

In test [4] the target is Mcl-1 (Homo sapiens, UniProt Q07820). The test can be described thus: Fluorescence polarization competition with fluoresceinated Bim BH3. In kind it is binding. Background: Polarisation of emitted light reports the rotation of a fluorescent probe.
Sequence of Mcl-1 (Homo sapiens, UniProt Q07820) (Q07820 whole entry): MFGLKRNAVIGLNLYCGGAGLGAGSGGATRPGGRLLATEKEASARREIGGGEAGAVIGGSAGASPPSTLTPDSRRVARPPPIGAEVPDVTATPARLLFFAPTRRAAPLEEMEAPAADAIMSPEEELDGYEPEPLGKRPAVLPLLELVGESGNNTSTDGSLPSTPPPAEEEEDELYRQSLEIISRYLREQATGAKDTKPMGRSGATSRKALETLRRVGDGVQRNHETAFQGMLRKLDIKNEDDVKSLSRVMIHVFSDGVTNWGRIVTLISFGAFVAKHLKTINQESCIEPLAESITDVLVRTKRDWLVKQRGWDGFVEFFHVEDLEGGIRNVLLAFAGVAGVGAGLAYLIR
For test [5], the target named is Bcl-w (UniProt Q92843). Kind of test: fluorescence polarisation.
Test [6] addresses T3, Bfl-1.
T3 sequence (Q16548 whole entry, species assumed, looked up): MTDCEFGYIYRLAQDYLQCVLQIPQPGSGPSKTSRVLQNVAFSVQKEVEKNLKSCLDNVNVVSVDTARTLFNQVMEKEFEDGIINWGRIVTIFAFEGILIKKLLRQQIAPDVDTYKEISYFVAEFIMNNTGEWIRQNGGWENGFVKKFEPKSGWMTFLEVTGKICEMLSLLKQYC
The test can be described thus: fluorescence polarisation.

Test [7] concerns the target T2, Bfl-1. Kind of test: Fluorescence polarization competition with fluoresceinated Bim BH3. It is filed as binding.
The target of test [8] is Bid BH3 BH3 (Homo sapiens) (UniProt P55957). The conditions noted are these: cited from earlier work.
Sequence of Bid BH3 BH3 (Homo sapiens) (P55957 79-104): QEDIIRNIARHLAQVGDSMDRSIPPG
Test [9] has as its target Puma BH3 BH3 (Homo sapiens) (UniProt Q9BXH1). Particulars: cited from earlier work.
Test [10] deals with Bcl-2 (Homo sapiens, UniProt P10415). Kind of test: Fluorescence polarization competition with fluoresceinated Bim BH3. It is filed as binding.
Sequence of Bcl-2 (Homo sapiens, UniProt P10415) (P10415 whole entry): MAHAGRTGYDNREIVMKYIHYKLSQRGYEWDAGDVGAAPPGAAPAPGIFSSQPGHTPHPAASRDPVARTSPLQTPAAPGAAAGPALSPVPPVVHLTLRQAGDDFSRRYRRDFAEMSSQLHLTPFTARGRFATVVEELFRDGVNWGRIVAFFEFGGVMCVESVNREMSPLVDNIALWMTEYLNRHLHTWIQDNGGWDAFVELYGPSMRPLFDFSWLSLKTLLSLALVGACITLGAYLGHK
Test [11] has as its target Bcl-xL (Homo sapiens, UniProt Q07817). The test is described as above. In kind it is binding.
Test [12] concerns the target T4, Bcl-xL (UniProt Q07817-1 1-233). Kind of test: fluorescence polarisation.
In test [13] the target is T5, Bcl-w (UniProt Q92843 1-193). Kind of test: fluorescence polarisation.
For test [14], the target named is T6, Bcl-2 (UniProt P10415 1-239). Kind of test: fluorescence polarisation.
T6 sequence (P10415 whole entry): as above
The target in test [15] is T7, Mcl-1 (UniProt Q07820 1-350). Kind of test: fluorescence polarisation.
T7 sequence (Q07820 whole entry): as the sequence (Q07820 whole entry) above
Test [16] deals with T3, Bfl-1. Kind of test: fluorescence polarisation. This is another data set of the same source.
Test [17] addresses T4, Bcl-xL. Kind of test: BLI.
Test [18] concerns the target T7, Mcl-1. The test can be described thus: BLI.
Test [19] has as its target T5, Bcl-w. Kind of test: fluorescence polarisation. This is another data set of the same source.
In test [20] the target is T6, Bcl-2. Kind of test: fluorescence polarisation. This is another data set of the same source.

T4 sequence (Q07817 whole entry): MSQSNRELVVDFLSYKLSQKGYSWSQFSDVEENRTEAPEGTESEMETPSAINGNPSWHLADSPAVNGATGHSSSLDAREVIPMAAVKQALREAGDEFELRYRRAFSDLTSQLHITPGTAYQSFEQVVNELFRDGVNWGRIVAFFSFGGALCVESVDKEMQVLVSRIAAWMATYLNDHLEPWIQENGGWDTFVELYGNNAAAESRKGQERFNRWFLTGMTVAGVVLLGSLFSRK
Sequence of Puma BH3 BH3 (Homo sapiens) (Q9BXH1 130-155): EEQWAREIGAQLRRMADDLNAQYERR
Sequence of Bcl-xL (Homo sapiens, UniProt Q07817) (Q07817 whole entry): as the sequence (Q07817 whole entry) above

Bfl-1 (domain or fragment) had a Kd in test [1] of 4 nM.
For the molecule Ac-RPEIWIAQELRRAGDVLNAYYAR-NH2 [FA1], the Ki in [2] is 2 ± 1 nM; in [4] it was 1 ± 0.1 nM. The molecule also gave a Kd in test [3] of at most 0.3 nM. Moreover, the koff in test [3] (pH 7.5, read-out: upper limit on koff, dissociation of Bfl-1 from surface-bound peptide) was at most 1.5e-05 s⁻¹.
In test [5], Bim_D3fK with E3gV (peptide) yielded a fold weakening of binding against Bim D3fK of 2.5 fold. The molecule further returned a fold increase in binding against Bim D3fK in test [6] of 2 fold.
For the molecule RPEIWMAQVLRRFGDLLNAYYAR [FD2], the results for the Ki in [7] and in test [4] were 3.8 ± 0.7 nM and 1 ± 0.1 nM, respectively. For the same molecule, the “specificity for Bfl-1 over Bcl-xL, Bcl-2 and Bcl-w” value in test [7] (from competition FP Ki values) is 4-60 fold.
In the case of Bfl-1 (from UniProt Q16548), the Kd in [8] and in [9] was 50 nM in each case.
In turn, Ac-RPEIWLAQYLRRLGDQINAYYAR-NH2 [FD1] had an inhibition constant (Ki) in [7] of 0.7 ± 0.2 nM.
Ac-RPEIWIAQGLRRIGDTWNAYYAR-NH2 [FW1]: the Ki in test [10] and in test [11] was 20 to 30 nM each time. Also, the “fold lower Ki for Bfl-1 compared to Bcl-w” value in test [7] (from competition FP Ki values) was ~ 37 fold.
Regarding Ac-RPEIWLAQYLRRLGDQINAYYAR-NH2 [FD1], the Ki in test [12] is 5 nM; in test [13] it was 12 nM; in test [14] it was 7 nM; in test [15], 0.1 nM; in [16], 0.7 nM.

B1: Biotinylated FA1 (peptide)
peptide: {Biotin-PEG4}-RPEIWIAQELRRAGDVLNAYYAR-NH2
SMILES: CC[C@H](C)[C@H](NC(=O)[C@H](Cc1c[nH]c2ccccc12)NC(=O)[C@@H](NC(=O)[C@H](CCC(=O)O)NC(=O)[C@@H]1CCCN1C(=O)[C@H](CCCNC(=N)N)NC(=O)CCOCCOCCOCCOCCNC(=O)CCCC[C@@H]1SC[C@@H]2NC(=O)N[C@@H]21)[C@@H](C)CC)C(=O)N[C@@H](C)C(=O)N[C@@H](CCC(N)=O)C(=O)N[C@@H](CCC(=O)O)C(=O)N[C@@H](CC(C)C)C(=O)N[C@@H](CCCNC(=N)N)C(=O)N[C@@H](CCCNC(=N)N)C(=O)N[C@@H](C)C(=O)NCC(=O)N[C@@H](CC(=O)O)C(=O)N[C@H](C(=O)N[C@@H](CC(C)C)C(=O)N[C@@H](CC(N)=O)C(=O)N[C@@H](C)C(=O)N[C@@H](Cc1ccc(O)cc1)C(=O)N[C@@H](Cc1ccc(O)cc1)C(=O)N[C@@H](C)C(=O)N[C@@H](CCCNC(=N)N)C(N)=O)C(C)C
For B1, the values for the Kd in [17] and in test [18] were around 33 nM and around 6 nM, respectively.
Take Ac-RPEIWIAQELRRAGDVLNAYYAR-NH2 [FA1 (unlabeled, 23 residues)]: the values for the Ki in test [12] and in test [14] were 8 nM and 313 nM, respectively.
As to H-RPEIWMAQVLRRFGDLLNAYYAR-OH [FD2], the Ki in test [12] was determined as 18 nM; in test [13], 104 nM; in [14], 223 nM; in [16] it was 3.8 nM.
In the case of Ac-IWIAQELRRIGDEFNAYY-NH2 (also: fluoresceinated, site not given here) [18-residue fluoresceinated Bim BH3 peptide], the Kd was 15 nM in test [19] and 5 nM in test [20].
Take Ac-RPEIWIAQGLRRIGDTWNAYYAR-NH2 [FW1 (unlabeled, 23 residues)]: the Ki was 20 nM in test [12], 298 nM in [13], 31 nM in [14] and 0.2 nM in [15].

Source of the values: PMC3631442 (ACS chemical biology, 2013).
